Consider six compounds from ChEMBL document CHEMBL2396586, “Discovery of non-LBD inhibitor for androgen receptor by structure-guide design” (Bioorg Med Chem Lett, 2013).

For data set [1], the target named is T1, Androgen receptor (Homo sapiens, UniProt P10275).
T1 sequence (P10275 whole entry): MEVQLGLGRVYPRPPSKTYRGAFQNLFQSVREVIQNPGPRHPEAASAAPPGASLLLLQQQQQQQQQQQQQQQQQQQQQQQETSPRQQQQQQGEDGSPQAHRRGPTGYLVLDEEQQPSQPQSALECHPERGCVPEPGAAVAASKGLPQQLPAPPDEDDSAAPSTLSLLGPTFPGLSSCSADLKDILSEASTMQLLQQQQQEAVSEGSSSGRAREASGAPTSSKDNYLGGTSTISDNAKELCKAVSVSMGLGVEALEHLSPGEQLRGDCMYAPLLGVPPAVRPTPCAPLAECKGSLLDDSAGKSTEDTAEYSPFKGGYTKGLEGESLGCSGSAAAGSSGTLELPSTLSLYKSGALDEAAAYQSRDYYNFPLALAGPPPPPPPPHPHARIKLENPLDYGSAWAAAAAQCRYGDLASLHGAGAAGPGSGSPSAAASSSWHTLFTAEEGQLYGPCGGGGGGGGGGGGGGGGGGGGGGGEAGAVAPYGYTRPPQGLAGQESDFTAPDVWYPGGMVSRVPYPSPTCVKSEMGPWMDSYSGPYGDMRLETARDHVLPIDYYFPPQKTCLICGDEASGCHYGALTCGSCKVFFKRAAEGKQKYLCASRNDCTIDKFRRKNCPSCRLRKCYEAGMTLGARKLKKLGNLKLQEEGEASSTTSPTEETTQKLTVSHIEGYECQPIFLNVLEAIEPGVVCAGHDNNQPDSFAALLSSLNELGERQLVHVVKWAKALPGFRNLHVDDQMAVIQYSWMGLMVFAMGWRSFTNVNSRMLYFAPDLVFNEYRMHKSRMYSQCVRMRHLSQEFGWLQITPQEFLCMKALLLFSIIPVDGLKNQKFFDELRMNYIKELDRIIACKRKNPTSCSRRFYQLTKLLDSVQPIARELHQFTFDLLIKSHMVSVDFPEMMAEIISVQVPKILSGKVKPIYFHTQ
Nature of the data set: Inhibition of androgen receptor in human LNCAP cells after 1 day by luciferase reporter gene assay. In kind it is cell-based.

Data set [2] concerns LNCaP. The data set is described as follows: Cytotoxicity against human LNCAP cells assessed as cell viability after 2 days by cell counting method. As to conditions: 48 h. In kind it is functional, cell-based. An outline of the steps:
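LNCap cells were grown in RPMI1640 with 10% FBS and penicillin/streptomycin at 37 °C in 5% CO2. They were seeded at 4 × 10³ cells/well, left 24 h, then exposed to compounds for 2 days. Viability was read by CCK-8 absorbance, in triplicate.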

Data set [3] in a line: Oral bioavailability in Sprague-Dawley rat at 2.5 mg/kg. In kind it is ADME, organism-based. As to conditions: in vivo. The essentials:
(§1)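 Male Sprague-Dawley rats, n = 3 per route, were given 2.5 mg/kg by either intravenous or oral dosing. Plasma concentration–time profiles were followed, and PK parameters were derived from them, with AUC taken over 0–72 h and also to infinity.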

The nature of data set [4]: Mean residence time in Sprague-Dawley rat at 2.5 mg/kg, po. Type of data set: ADME, organism-based. Also on record: dose 2.5 mg/kg, route oral. As to conditions: in vivo. The essentials:
as §1

A short description of data set [5]: Mean residence time in Sprague-Dawley rat at 2.5 mg/kg, iv. Particulars: in vivo. In kind it is ADME, organism-based. The arrangement: dose 2.5 mg/kg, route intravenous. An outline of the steps: as §1
A short description of data set [6]: Volume of distribution at steady state in Sprague-Dawley rat at 2.5 mg/kg, iv. As to conditions: in vivo, read-out: Vdss. Type of data set: ADME, organism-based. Also on record: dose 2.5 mg/kg, route intravenous. The essentials: as §1
A short description of data set [7]: Blood clearance in Sprague-Dawley rat at 2.5 mg/kg, iv. The arrangement: dose 2.5 mg/kg, route intravenous. Type of data set: ADME, organism-based. The essentials:
as §1

Data set [8] in a line: AUC (0 to infinity) in Sprague-Dawley rat at 2.5 mg/kg, po. In kind it is ADME, organism-based. The arrangement: time infinity, dose 2.5 mg/kg, route oral. Particulars: plasma. An outline of the steps:
as §1

A short description of data set [9]: AUC (0 to infinity) in Sprague-Dawley rat at 2.5 mg/kg, iv. Type of data set: ADME, organism-based. As to conditions: plasma. Also on record: time infinity, dose 2.5 mg/kg, route intravenous. An outline of the steps:
as §1

Data set [10] is described as follows: AUC (0 to 72 hrs) in Sprague-Dawley rat at 2.5 mg/kg, po. Type of data set: ADME, organism-based. As to conditions: plasma. Also on record: time < 72 hr, dose 2.5 mg/kg, route oral. An outline of the steps: as §1
A short description of data set [11]: AUC (0 to 72 hrs) in Sprague-Dawley rat at 2.5 mg/kg, iv. Type of data set: ADME, organism-based. Also on record: time < 72 hr, dose 2.5 mg/kg, route intravenous. As to conditions: plasma. An outline of the steps:
as §1

A short description of data set [12]: Elimination half life in Sprague-Dawley rat at 2.5 mg/kg, po. As to conditions: in vivo, read-out: beta t1/2 (converted). Type of data set: ADME, organism-based. Also on record: dose 2.5 mg/kg, route oral. An outline of the steps:
as §1

Data set [13] is described as follows: Elimination half life in Sprague-Dawley rat at 2.5 mg/kg, iv. In kind it is ADME, organism-based. The arrangement: dose 2.5 mg/kg, route intravenous. Particulars: in vivo, read-out: beta t1/2 (converted). The essentials: as §1
A short description of data set [14]: Cmax in Sprague-Dawley rat at 2.5 mg/kg, po. In kind it is ADME, organism-based. The arrangement: dose 2.5 mg/kg, route oral. As to conditions: in vivo. The essentials:
as §1

A short description of data set [15]: Tmax in Sprague-Dawley rat at 2.5 mg/kg, po. Also on record: dose 2.5 mg/kg, route oral. Particulars: in vivo. In kind it is ADME, organism-based. An outline of the steps:
as §1

In data set [16] the target is CYP2D6 (Homo sapiens, UniProt P10635). The data set is described as follows: Inhibition of CYP2D6 (unknown origin) at 10 uM relative to control. Type of data set: ADME.
Data set [17] has as its target CYP3A4 (Homo sapiens, UniProt P08684). Nature of the data set: Inhibition of human recombinant CYP3A4 using dibenzylfluorescein as substrate at 10 uM preincubated for 20 mins prior to enzyme/substrate addition measured after 20 mins by fluorometric assay relative to control. Type of data set: ADME. Particulars: recombinant CYP3A4, probe dibenzylfluorescein. An outline of the steps:
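Vivid fluorometric kit. Compounds were in acetonitrile, with an acetonitrile vehicle control. NADP-regenerating system (1.0 mM NADP+, 3.3 mM glucose-6-phosphate, 3.3 mM MgCl2, 0.4 U/mL G6PDH in 10 mM KPO4, pH 8.0) was preincubated with compound at 37 °C for 20 min. Then 0.5 pmol recombinant human CYP3A4 plus dibenzylfluorescein was added, 20 min, and the reaction was stopped. Background had enzyme/substrate added after the stop. Fluorescein read at ex 485/em 530 nm.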

Data set [18] in a line: Permeability of the compound at pH 7.4 at 500 uM after 16 hrs by PAMPA. Particulars: pH 7.4, 16 h. In kind it is ADME. The essentials: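 PAMPA: the donor solution was diluted from a 1 mM DMSO stock into system buffer at pH 7.4. Lipid solution was applied to each filter membrane, and the receiver side held acceptor sink buffer. The plates were incubated 16 h at room temperature. Donor and receiver sides were analysed by UV spectrometry, and donor initial concentration was also measured.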

The nature of data set [19]: Octanol-water partition coefficient, log P of the compound by pH-metric method. Type of data set: physicochemical.
Data set [20] can be described thus: Metabolic stability in rat liver microsomes assessed as compound remaining at […] after 1 hr. In kind it is ADME, Microsome. Particulars: read-out: Stability.

Sequence of CYP2D6 (P10635 whole entry): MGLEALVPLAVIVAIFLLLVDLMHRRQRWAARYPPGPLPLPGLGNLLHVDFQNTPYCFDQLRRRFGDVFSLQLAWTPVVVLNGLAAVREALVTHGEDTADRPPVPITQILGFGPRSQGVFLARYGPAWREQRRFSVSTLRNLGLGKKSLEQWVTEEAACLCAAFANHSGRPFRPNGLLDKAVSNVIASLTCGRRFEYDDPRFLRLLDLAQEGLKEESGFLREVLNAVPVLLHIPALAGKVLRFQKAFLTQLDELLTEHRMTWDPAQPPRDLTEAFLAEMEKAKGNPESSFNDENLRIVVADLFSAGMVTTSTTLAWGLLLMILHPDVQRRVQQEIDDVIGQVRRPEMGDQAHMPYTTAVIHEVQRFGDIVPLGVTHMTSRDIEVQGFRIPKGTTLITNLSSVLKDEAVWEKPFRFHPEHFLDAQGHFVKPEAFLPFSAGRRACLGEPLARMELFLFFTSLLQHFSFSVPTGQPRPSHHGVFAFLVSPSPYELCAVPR
Sequence of CYP3A4 (P08684 whole entry): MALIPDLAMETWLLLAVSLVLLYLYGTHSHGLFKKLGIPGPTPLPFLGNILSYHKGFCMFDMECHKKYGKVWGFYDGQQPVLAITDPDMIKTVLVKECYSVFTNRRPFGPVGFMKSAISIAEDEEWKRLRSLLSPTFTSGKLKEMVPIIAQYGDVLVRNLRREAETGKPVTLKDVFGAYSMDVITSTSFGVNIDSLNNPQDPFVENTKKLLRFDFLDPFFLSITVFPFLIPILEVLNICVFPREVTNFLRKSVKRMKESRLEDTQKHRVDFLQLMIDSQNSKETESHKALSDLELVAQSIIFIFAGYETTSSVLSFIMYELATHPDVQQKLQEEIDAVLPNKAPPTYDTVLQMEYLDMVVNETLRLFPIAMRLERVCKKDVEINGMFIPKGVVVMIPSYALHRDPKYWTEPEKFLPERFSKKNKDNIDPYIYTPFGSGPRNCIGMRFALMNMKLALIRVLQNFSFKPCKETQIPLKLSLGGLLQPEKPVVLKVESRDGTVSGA

As to `CCS(=O)(=O)Nc1cccc(-c2cc(=O)n(-c3ccc(C#N)cc3)nc2C)c1`, the IC50 stood at 6.26 µM in data set [1] and 39 µM in data set [2].

For `CCS(=O)(=O)Nc1cccc(-c2cc(=O)n(-c3ccc(Cl)c(Cl)c3)nc2C)c1`, the bioavailability in data set [3] amounted to 102%. In addition, the MRT in [4] is 34.9 h; in data set [5] it was 26.9 h. Moreover, the Vd in data set [6] was determined as 2.25 L/kg. Further, the clearance in data set [7] is 1.41 mL/min/kg. Also, the results for the AUC(0-inf) in [8] and in data set [9] were 30500 ng·h/mL and 29800 ng·h/mL, respectively. The AUC(0-t) at 72 h came out at 26800 ng·h/mL in data set [10] and 27500 ng·h/mL in [11]. Further, the half-life in data set [12] is 21.6 h; in data set [13], 19.2 h. Also, the peak level in [14] (Cmax) was 767 ng/mL. For the same compound, in data set [15], the Tmax turned out to be 10.3 h. The compound also returned an inhibition at 10 µM in data set [16] of 0%. In data set [17], the inhibition at 20 min, 10 µM came out at 6.7%. Further, the permeability result in [18] was “permeable”. The same compound showed a logP in data set [19] of 3.82. Moreover, the values for the IC50 in [1] and in [2] were 2.65 µM and 11.6 µM, respectively. For the same compound, the remaining at 1 h in data set [20] is greater than 99%.

For `CCS(=O)(=O)Nc1cccc(-c2cc(=O)n(-c3cc(Cl)cc(Cl)c3)nc2C)c1`, the results for the IC50 in data set [1] and in data set [2] were 13.2 µM and 22.9 µM, respectively.

`CCS(=O)(=O)Nc1cccc(-c2cc(=O)n(-c3ccc(F)c(Cl)c3)nc2C)c1`: the IC50 worked out at 5.07 µM in data set [1] and 26.7 µM in [2].

For `CCS(=O)(=O)Nc1cccc(-c2cc(=O)n(-c3ccc4ccccc4c3)nc2C)c1`, the values for the IC50 in data set [1] and in data set [2] were 9.76 µM and 18.3 µM, respectively.

For the compound `CC(O)(CS(=O)(=O)c1ccc(F)cc1)C(=O)Nc1ccc(C#N)c(C(F)(F)F)c1` (centres undefined) [BICALUTAMIDE], in data set [2], the IC50 was determined as 23.8 µM.
